In ChEMBL document CHEMBL1136172, “Pyrrolo[2,3-h]quinolinones: synthesis and photochemotherapic activity” (Bioorg Med Chem Lett, 2003) one finds IC50 data, which are given here for ten compounds.

As usually defined, the IC50 is the midpoint of a concentration-inhibition curve.

What all share (assay type): functional, cell-based
Common to all, as to settings: HT-1080, light or radiation study

Test [1] relates to HT-1080. The experiment in a line: Inhibition of cell growth after irradiation at UVA dose of 6.5 J/cmE-2 in HT1080 human fibrosarcoma cell line. A digest of the protocol:
(§1)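 HT-1080 cells from exponential culture seeded at 5×10⁴ cells/mL in DMEM with 10% FBS and penicillin/streptomycin, and allowed to adhere 18 h. Drug was dissolved in DMSO, diluted in HBSS pH 7.2 and incubated 30 min at 37 °C, 5% CO2. Cells were irradiated with lamps emitting mainly at 365 nm, then given medium for 72 h. Read-out was MTT versus untreated controls, with IC50 by linear regression from three experiments.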

Test [2] has as its system HT-1080. The test can be described thus: Inhibition of cell growth after irradiation at UVA dose of 2.6 J/cmE-2 in HT1080 human fibrosarcoma cell line. A digest of the protocol:
as §1

For test [3], the system named is HT-1080. The experiment in a line: Inhibition of cell growth after irradiation at UVA dose of 3.2 J/cmE-2 in HT1080 human fibrosarcoma cell line. An outline of the steps:
as §1

In the case of `Cc1cc2c(n1-c1ccccc1)CCc1cc(S(=O)(=O)c3ccccc3)c(O)nc1-2`, the IC50 with HT-1080 [1] stood at 0.4 µM; in the test with HT-1080 [2] it was 3.6 µM; in the test with HT-1080 [3], 2.3 µM.

In the case of `Cc1cc2c(n1-c1ccccc1)CCc1cc(C(=O)c3ccccc3)c(O)nc1-2`, the IC50 was 1.7 µM in the test on HT-1080 [1], 6.6 µM in the test on HT-1080 [2] and 4.6 µM with HT-1080 [3].

For the compound `COc1c2occc2cc2ccc(=O)oc12` [METHOXSALEN], the results for the IC50 with HT-1080 [1], in the test on HT-1080 [2] and in the test on HT-1080 [3] were 1.5 µM, 7.8 µM and 2.1 µM, respectively.

Take `Cc1cc2c(n1C)CCc1cc(C(=O)c3ccccc3)c(O)nc1-2`: the IC50 in the test with HT-1080 [1], in the test on HT-1080 [2] and with HT-1080 [3] was greater than 20 µM each time.

Turning to `COc1c2ccoc2cc2oc(=O)ccc12` [BERGAPTEN], the results for the 50% inhibitory concentration (IC50) with HT-1080 [1], in the test on HT-1080 [2] and in the test with HT-1080 [3] were 0.9 µM, 8.5 µM and 1.8 µM, respectively.

Turning to `O=c1ccc2ccc3occc3c2o1` [ANGELICIN], the figures for the IC50 with HT-1080 [1], in the test with HT-1080 [2] and in the test with HT-1080 [3] were 2.5 µM, 15.7 µM and 2.6 µM, respectively.

Turning to `Cc1cc2c(n1C)CCc1cc(S(=O)(=O)c3ccccc3)c(O)nc1-2`, the IC50 in the test with HT-1080 [1] is 16.4 µM; with HT-1080 [2], greater than 20 µM; in the test with HT-1080 [3] it was greater than 20 µM.

Consider `Cc1cc2c(n1-c1ccccc1)CCc1cc(C#N)c(O)nc1-2`, for which the half-inhibitory concentration (IC50) in the test on HT-1080 [1] is 11.1 µM; in the test on HT-1080 [2], greater than 20 µM; with HT-1080 [3] it was 13.1 µM.

As to `Cc1cc2c(n1Cc1ccccc1)CCc1cc(C(=O)c3ccccc3)c(O)nc1-2`, the IC50 is 1.9 µM with HT-1080 [1], 14.7 µM in the test with HT-1080 [2] and 9 µM with HT-1080 [3].

In the case of `Cc1cc2c(n1Cc1ccccc1)CCc1cc(S(=O)(=O)c3ccccc3)c(O)nc1-2`, the IC50 with HT-1080 [1] is 1.8 µM; in the test with HT-1080 [2] it was greater than 20 µM; with HT-1080 [3], 15.1 µM.
